Assay results reported in PMC12334608 (Nature Communications, 2025).
Substitutions are numbered along the chain they refer to.

Experiments:
Format in all cases: biochemical, C. elegans
ACOX-1.1(H396G) = assay: Enzyme-coupled kinetic assay, ACOX-1.1; settings: 10 μM FAD, various ATP
Outline: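 Coupled H2O2 assay on a plate reader using the mutant enzyme (250 nM final). […] Peroxide was coupled through 4-aminoantipyrine (0.82 mM final), phenol (10.6 mM final) and peroxidase, read at 500 nm. Substrate was 25 µM lauroyl-CoA in 50 mM Tris-HCl pH 7.5, 150 mM NaCl, 10 mM MgCl2. Initial rate was taken over a 30 s window at 25–26 °C.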

ACOX-1.1(R343Q) = target: T1, ACOX-1.1(R343Q) (Caenorhabditis elegans, UniProt O62140, R343Q); assay: Enzyme-coupled kinetic assay, ACOX-1.1; settings: varying ATP
T1 sequence (O62140 1-674 R343Q): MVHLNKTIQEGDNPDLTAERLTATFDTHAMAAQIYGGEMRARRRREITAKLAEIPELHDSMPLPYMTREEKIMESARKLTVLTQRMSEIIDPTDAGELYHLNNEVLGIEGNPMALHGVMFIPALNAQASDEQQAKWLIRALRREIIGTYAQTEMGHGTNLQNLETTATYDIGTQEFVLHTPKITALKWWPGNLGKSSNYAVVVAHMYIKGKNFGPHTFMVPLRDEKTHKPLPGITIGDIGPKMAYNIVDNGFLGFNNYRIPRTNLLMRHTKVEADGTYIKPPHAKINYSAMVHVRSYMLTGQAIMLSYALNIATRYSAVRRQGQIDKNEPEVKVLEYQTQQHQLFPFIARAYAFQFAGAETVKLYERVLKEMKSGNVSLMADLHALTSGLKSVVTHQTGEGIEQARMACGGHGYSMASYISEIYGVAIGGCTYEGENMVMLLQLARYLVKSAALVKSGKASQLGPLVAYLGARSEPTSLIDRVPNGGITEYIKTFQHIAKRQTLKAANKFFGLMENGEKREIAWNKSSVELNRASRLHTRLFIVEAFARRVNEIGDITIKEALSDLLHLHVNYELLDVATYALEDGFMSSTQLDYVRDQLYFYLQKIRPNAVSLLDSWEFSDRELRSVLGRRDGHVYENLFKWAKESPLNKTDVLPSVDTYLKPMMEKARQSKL

ACOX-1.1(R343A) = target: T2, ACOX-1.1(R343A) (Caenorhabditis elegans, UniProt O62140, R343A); assay: Enzyme-coupled kinetic assay, ACOX-1.1; settings: varying ATP
T2 sequence (O62140 1-674 R343A): T1 sequence (O62140 1-674 R343Q) with Q343A

ACOX-1.1(K391N) = target: T3, ACOX-1.1(K391N) (Caenorhabditis elegans, UniProt O62140, K391N); assay: Enzyme-coupled kinetic assay, ACOX-1.1
T3 sequence (O62140 1-674 K391N): T1 sequence (O62140 1-674 R343Q) with Q343R, K391N

ACOX-1.1 = target: T4, ACOX-1.1 (Caenorhabditis elegans, UniProt O62140); assay: ATP hydrolysis by HPLC; settings: 1 h incubation
T4 sequence (O62140 1-674): T1 sequence (O62140 1-674 R343Q) with Q343R

Nc1ncnc2c1ncn2[C@@H]1O[C@H](COP(=O)(O)OP(=O)(O)OP(=O)(O)O)[C@@H](O)[C@H]1O [ATP]
response of enzyme activity to ATP (ACOX-1.1(H396G)): do not respond to ATP
influence of ATP on the activity of the enzyme (ACOX-1.1(R343Q)): no influence on the activity of the enzyme
influence of ATP on the activity of the enzyme (ACOX-1.1(R343A)): no influence on the activity of the enzyme
response of enzyme activity to ATP (ACOX-1.1(K391N)): did not respond to ATP
hydrolysis of ATP by ACOX-1.1 (ACOX-1.1): not hydrolyzed by ACOX-1.1
